Source: PMC3158460 (Molecular cell, 2011)
One block for each compound: values may come before it. Residues, ends and D or L forms follow the SMILES beside them.

Assays:
[1] = molecular target: T1, LGN TPR repeats (Mus musculus, UniProt Q8VDU0); conditions: fit of the LGN TPR0-7/NuMA fluorescence polarization binding curve; Fig. 2C
T1 sequence (Q8VDU0 22-357): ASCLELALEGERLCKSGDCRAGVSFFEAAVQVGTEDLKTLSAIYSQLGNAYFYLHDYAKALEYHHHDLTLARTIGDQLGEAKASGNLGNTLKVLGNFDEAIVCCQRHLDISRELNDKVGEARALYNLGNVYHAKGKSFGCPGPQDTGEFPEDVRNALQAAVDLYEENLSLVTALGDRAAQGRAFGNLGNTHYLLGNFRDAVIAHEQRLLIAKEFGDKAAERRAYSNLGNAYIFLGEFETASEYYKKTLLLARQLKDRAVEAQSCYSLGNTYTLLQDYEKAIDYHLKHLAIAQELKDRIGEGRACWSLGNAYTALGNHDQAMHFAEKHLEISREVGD
In short: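 Fluorescence polarization at 25 °C using a fluorimeter with an automated polarizer. A FITC-labeled human NuMA peptide (~1 μM) was titrated with mouse LGN TPR0-7 in 50 mM Tris pH 8.0, 100 mM NaCl, 1 mM DTT, 1 mM EDTA. The LGN fragment was expressed from a modified pET32a vector in E. coli BL21(DE3) at 16°C and purified by Ni2+-NTA then size-exclusion chromatography.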

[2] = molecular target: FITC-labeled NuMA peptide (aa 1886-1912) (human) (UniProt Q14980); assay: fluorescence polarisation + ITC
[3] = molecular target: mInsc22 (aa 19-40), peptide of the fluorescence assays (mouse); assay: fluorescence polarisation
[4] = molecular target: NuMA_C (1898-1912) (human) (UniProt Q14980); assay: fluorescence polarisation
[5] = molecular target: Mud peptide (Drosophila); assay: fluorescence polarisation
[6] = molecular target: mInsc38 (aa 20-57) (mouse); assay: fluorescence polarisation
[7] = molecular target: NuMA_N (1885-1898) (human) (UniProt Q14980); assay: fluorescence polarisation

Hill coefficient of LGN/NuMA binding curve [1]: ~2.0
Compound: CC[C@H](C)[C@H](NC(=O)[C@H](CCCNC(=N)N)NC(=O)[C@H](CC(N)=O)NC(=O)[C@H](Cc1c[nH]c2ccccc12)NC(=O)[C@H](CC(=O)O)NC(=O)[C@H](CC(=O)O)NC(=O)[C@H](CC(C)C)NC(=O)[C@H](CCC(N)=O)NC(=O)[C@H](CCC(=O)O)NC(=O)[C@@H]1CCCN1C(=O)[C@H](CCC(=O)O)NC(=O)[C@H](CC(=O)O)NC(=O)[C@H](CCC(N)=O)NC(=O)[C@H](CS)NC(=O)[C@@H](NC(=O)CNC(=O)[C@H](CCSC)NC(=O)[C@H](Cc1ccc(O)cc1)NC(=O)[C@H](Cc1ccccc1)NC(=O)[C@H](CO)NC(=O)[C@@H](N)CC(N)=O)[C@@H](C)O)C(=O)N[C@@H](C)C(=O)N[C@@H](CCC(=O)O)C(=O)N[C@@H](CC(C)C)C(=O)N[C@@H](CCC(N)=O)C(=O)N[C@@H](CCC(N)=O)C(=O)N[C@@H](CCCNC(=N)N)C(=O)O [NuMA] (H-NSFYMGTCQDEPEQLDDWNRIAELQQR-OH; N-terminus and C-terminus assumed)

Kd [2]: 60 nM
Compound: LGN (aa 15-479) (domain or fragment)

fold decrease in NuMA binding (against the longer LGN fragments) [2]: 200 fold
Compound: LGN (aa 27-350) (domain or fragment)

fold decrease in binding affinity (against LGN TPR0-7) [3]: 10 fold
Compound: LGN TPR4-7 (aa 191-350) (domain or fragment)

Kd [4]: 67100 nM
Kd [5]: 230 nM
Kd [6]: 47 nM
Kd [7]: 31700 nM
Compound: LGN(15-350) (domain or fragment)
